Screening results deposited in PubChem by The Scripps Research Institute Molecular Screening Center.
PAFAH1B2 inh – inhibitors of human PAFAH1B2; P68402; recombinant PAFAH1B2, FP-rhodamine activity probe, fluorescence polarization; actives 1.2% (n = 340,000); AID 492953; inhibition, % at 3.39 µM;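 active = inhibition above the mean of all tested compounds plus 3 SD, cut at about 24% in these data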
PAFAH1B3 inh – blocks human PAF acetylhydrolase 1B catalytic subunit 3; Q15102; AID 492972; actives 0.28% (n = 340,000); inhibition, % at 3.39 µM; recombinant PAFAH1B3, FP-rhodamine probe, fluorescence polarization;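 active = inhibition above the screen-wide average of all tested compounds plus 3 SD, cut at about 25% in these data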
PAFAH2 inh – PAFAH2 (human) inhibition | Q99487 | inhibition, % at 3.39 µM | actives 0.99% (n = 340,000) | recombinant PAFAH2, FP-rhodamine activity probe, fluorescence polarization;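 active = inhibition above the mean over all tested compounds plus 3 SD, cut at about 30% in these data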;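 note: inhibitors block probe labeling of enzyme so polarization drops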
pPAFAH FP inh – pPAFAH (human) enzyme inhibition; Q13093; recombinant pPAFAH, FP-rhodamine probe fluorescence polarization; inhibition, % at 3.39 µM; actives 1.5% (n = 330,000); AID 463082;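 active = inhibition above the mean inhibition across the screen plus 3 SD, cut at about 25% in these data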;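 note: inhibitors block binding of the rhodamine activity-based probe so polarization drops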
Target sequence (Q13093 whole entry, looked up): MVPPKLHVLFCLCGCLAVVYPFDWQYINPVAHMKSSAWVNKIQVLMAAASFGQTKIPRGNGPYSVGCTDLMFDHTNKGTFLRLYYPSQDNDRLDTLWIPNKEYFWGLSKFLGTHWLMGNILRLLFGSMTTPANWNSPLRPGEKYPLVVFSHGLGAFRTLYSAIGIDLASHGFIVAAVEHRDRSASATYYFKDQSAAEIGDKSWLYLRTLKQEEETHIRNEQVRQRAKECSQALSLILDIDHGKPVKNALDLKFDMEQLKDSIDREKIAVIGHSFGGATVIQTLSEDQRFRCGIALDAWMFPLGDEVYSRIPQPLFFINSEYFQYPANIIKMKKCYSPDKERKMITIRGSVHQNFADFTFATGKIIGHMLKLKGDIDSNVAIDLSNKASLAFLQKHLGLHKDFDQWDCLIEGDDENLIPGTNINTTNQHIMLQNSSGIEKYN
ABHD4 inh – inhibitors of mouse ABHD4 | purified mABHD4, FP-Rh probe fluorescence polarization | Q8VD66 | actives 0.54% (n = 370,000) | inhibition, % at 8.92 µM;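 active = inhibition exceeding the mean over every tested compound plus 3 SD, cut at about 30% in these data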
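Doses – 8.92 µM, single dose · Material – wild-type mouse ABHD4 protein · Replication – single well per compound (singlicate) · Measure – percent inhibition of probe binding, normalized to plate controls · Schedule – 45 min compound pre-incubation plus 60 min probe step, 25 °C · Detection – fluorescence polarization with parallel and perpendicular emission, 525/598 nm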
HTRA1 inh – HTRA1 (human) protease inhibition; Q92743; recombinant HTRA1, FP-rhodamine activity-based probe, fluorescence polarization; inhibition, % at 5.96 µM; actives 0.5% (n = 340,000); AID 504803; in the data active = inhibition above about 36%
PAFAH2 confirm – PAFAH2 (human) inhibition, confirmed | shares compounds with PAFAH2 inh | recombinant PAFAH2, FP-rhodamine activity probe, fluorescence polarization | inhibition, % at 3.39 µM | actives 65% (n = 2,300) | AID 493030;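 active = mean inhibition over three repeats above a set limit taken from the earlier primary screen, cut at about 30% in these data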;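 note: inhibitor blocks binding of rhodamine activity probe so polarization falls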
A number is an active result; . = inactive; / = no result shown. A selection: hits, their analogues and other compounds. The true share with any hit is near 2.8%.

SMILES	PAFAH1B2 inh	PAFAH1B3 inh	PAFAH2 inh	pPAFAH FP inh	ABHD4 inh	HTRA1 inh	PAFAH2 confirm
Cc1ccc(C(=O)Oc2coc(CSc3ncccn3)cc2=O)cc1[N+](=O)[O-]	/	/	/	/	.	/	/
CCC[C@H]1[C@@H](NC(=O)c2cccc(C)c2)CC[C@@]23CCCN2C(=O)CCC[C@@H]13	/	/	/	/	.	/	/
O=C1C(=O)N(CCCN2CCOCC2)C(c2ccc(F)cc2)/C1=C(\O)c1ccc2c(c1)OCCO2 (stereo unspecified)	.	.	48	.	.	.	.
CCN(C[C@@H]1[C@@H](c2ccccc2)[C@H](CO)N1S(C)(=O)=O)C(=O)C1CCC1	/	/	/	/	.	/	/
CN(C)S(=O)(=O)c1cccc(C(=O)OCC(=O)NCc2ccccc2)c1	.	.	30	.	.	.	.
CCOc1ccccc1C(=O)Nc1ccc2nc(N3CCN(c4ncccn4)CC3)cc(C)c2c1	/	/	/	.	/	/	/
CN(C)c1cccc(C(=O)OCC(=O)Nc2ccccc2Cl)c1	.	.	54	.	.	.	50
COc1cccc(C(=O)O/N=C(\N)Cc2ccc(Cl)cc2)c1	.	.	69.2	.	.	.	55.9
O=C(COC(=O)c1ccc2c(c1)OCO2)Nc1cccc(F)c1	.	.	81	.	.	.	84
COC[C@@H]1CCCN1c1cccc2c1S(=O)(=O)N(C1CC1)CC[C@@H](C)O2	/	/	/	/	.	/	/
CCc1ccccc1NC(=O)COC(=O)C1C2CC3OC(=O)C1C3C2 (stereo unspecified)	.	.	39.6	.	.	.	30.8
CCOc1ccc2c(c1)-c1c(ssc1=S)C(C)(C)N2C(=O)CSC1=NCCS1	.	.	.	.	.	.	/
O=C(COC(=O)/C=C/c1ccco1)Nc1cccc([N+](=O)[O-])c1	.	.	84	.	.	.	85
Cn1c(=O)c(=O)n(C)c2cc(S(=O)(=O)N3CCN(Cc4ccc5c(c4)OCO5)CC3)ccc21	/	/	/	/	.	/	/
O=C(NCCc1ccccc1)c1ccccc1Cl	.	.	.	.	.	.	/
O=C(NN=Cc1c(O)ccc2ccccc12)c1ccncc1	.	.	.	/	.	.	/
Cc1ccc(NC(=O)COC(=O)c2ccc3c(c2)OCCO3)cc1	.	.	86	.	.	.	85
O=C(O)CCC(=O)Nc1ccc(C(=O)OCC(=O)c2ccc(Cl)cc2Cl)cc1	.	.	62	.	.	.	51
O=C(CNS(=O)(=O)c1ccc(Cl)cc1)NNC(=O)c1cccnc1	.	.	.	.	.	.	/
COC(=O)c1cc(-c2cc3ccccc3s2)c(=O)n2c1CCC2	/	/	/	/	.	/	/
COc1cccc(NC(=O)COC(=O)c2ccccc2SCC(=O)N2CCCC2)c1	.	.	82	.	.	.	81
CCCC(C)NC(=O)COC(=O)c1ccccc1SCC(=O)NC(C)CCC (stereo unspecified)	.	.	38.8	.	.	.	43.2
COC(=O)[C@H](C(C)C)N1Cc2nnn(Cc3ccccc3)c2-c2ccccc2S1(=O)=O	/	/	/	/	.	/	/
O=C(COC(=O)c1c(Cl)cccc1Cl)NCC1CCCO1 (stereo unspecified)	.	.	.	.	.	.	/
O=C(CSc1nnc(-c2cccnc2)n1C1CCCCC1)NC1CCCCCC1	/	/	/	/	.	/	/
SMILES	PAFAH1B2 inh	PAFAH1B3 inh	PAFAH2 inh	pPAFAH FP inh	ABHD4 inh	HTRA1 inh	PAFAH2 confirm
COc1ccc(C(=O)CSc2nnc(-c3ccc(C(C)(C)C)cc3)n2C)cc1	/	/	/	/	.	/	/
C[C@@H]1COC(=O)[C@@H](Cc2ccc(F)cc2)C/C=C\C[C@H](CC(=O)N(CCO)Cc2ccccc2)C(=O)N1	.	.	.	.	.	.	/
CCOC(=O)c1ccccc1NC(=O)C1CCCO1 (stereo unspecified)	.	.	42	.	.	.	.
O=C(CSc1nnc(-c2cccnc2)n1-c1ccc(Cl)cc1)Nc1ccc(S(=O)(=O)Nc2nccs2)cc1	/	/	/	/	.	/	/
O=C(Cc1ccccc1)NN=C1CCCC1	.	.	.	/	.	.	/
CC(CCc1ccccc1)NC(=O)COC(=O)c1ccc(NC(N)=O)cc1 (stereo unspecified)	.	.	67	.	.	.	64
CC(COc1cccc(OC(F)(F)F)c1)CN1CCC(C(O)(c2ccccc2)c2ccccc2)CC1 (stereo unspecified)	/	/	/	/	.	/	/
CC1CCN(C(=O)COC(=O)c2ccc3c(c2)OCCO3)CC1	.	.	46	.	.	.	30
COC(=O)[C@H](CC(C)C)N(Cc1cn(CC2CCCCC2)nn1)S(=O)(=O)c1ccc(F)cc1Br	/	/	/	/	.	/	/
CC(C)(C)OC(=O)n1cc(C(=O)c2ccccc2O)cn1	.	.	84	.	.	.	69
CCOC1=C/C(=C/c2c(N)n3nc(-c4ccccc4)sc3nc2=O)C=CC1=O	/	/	/	/	.	/	/
O=C(COC(=O)CC1CC2CCC1C2)NCc1ccc(F)cc1 (stereo unspecified)	.	.	50.2	.	.	.	39.1
C=CCN1C(=O)C(Cc2ccc(Br)cc2)S/C1=N\N=C\c1ccco1 (stereo unspecified)	.	.	.	.	.	.	/
